The record followed here is PMC4971285 (International Journal for Parasitology: Drugs and Drug …, 2016).

Read-outs that look alike come from different tables or passages of the source. Where only a bound is given, the exact number is not on record here.

One data set deals with Cardiomyocytes. In words: Cytotoxicity on primary cardiomyocytes. Format: cell-based, mice. The note with it: read-out: CC50 Vero/CM, cardiomyocytes, 72 h, resazurin. The essentials: (§1)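 Heart muscle cells were enzymatically isolated from mouse embryo myocardia and grown in DMEM with 2.5 mM CaCl2, 2% chick embryo extract, 7% FBS and 1 mM L-glutamine. Seeded 7 × 10^4/well, cultured 24 h, then treated 72 h at 100 to 3.7 μM, with or without 30 μM heme. Resazurin 0.005% for 4 h, fluorescence at 530/600 nm. CC50 fitted against untreated control. Triplicates.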
(In general: The colour change of resazurin is a common sign of viable cells or microbes.)

Data set [1] can be described thus: Cytotoxicity on primary cardiomyocytes. Format: cell-based, mice. The note with it: mouse, primary embryonic cardiomyocytes. In a few lines: as §1
For data set [2], the system named is T. cruzi Y epimastigote forms. In words: Epimastigote growth inhibition. Format: cell-based. Particulars: Trypanosoma cruzi, 72 h, read-out: IC50 (Concentration that inhibits the growth of 50% of T. cruzi Y epimastigote forms within 72 h), 72 h, in the presence of 150 μM of heme, Probit. In a few lines: (§2)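 Log-phase Y-strain epimastigotes (5 × 10^5/mL) treated 72 h at 28 °C in BHI with folic acid, 150 μM hemin and 10% FBS, at 50, 25 and 12.5 μM. Final DMSO ≤1%. Counted in a Neubauer chamber, with motility and morphology as viability criteria. IC50 derived by probit. Selectivity index taken as cardiomyocyte CC50 divided by epimastigote IC50.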

A short description of data set [3]: Epimastigote growth inhibition. Format: cell-based. The note with it: Trypanosoma cruzi. In a few lines: as §2
Another data set concerns T. cruzi Y amastigotes. In words: Intracellular amastigotes in infected cardiomyocytes. Format: cell-based. Particulars: Trypanosoma cruzi, Cardiomyocyte, 72 h, read-out: Percentage of amastigote growth inhibition, 72 h of treatment with 10 μM of compounds.
For data set [4], the system named is T. cruzi Y trypomastigotes. Description: Trypomastigote viability. Format: cell-based, Trypanosoma cruzi. The note with it: 30 μM compound, 24 h, with vs without 30 μM hemin. The essentials:
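Culture-derived Y-strain trypomastigotes were collected from infected Vero supernatants at 4 dpi. Parasites (2 × 10^6/100 μl) incubated 24 h at 37 °C in RPMI 1640 with 30 μM test compound, with or without 30 μM hemin. […] Viability read by resazurin (0.005%) fluorescence at 530/600 nm. Percentage death calculated against the matching untreated or hemin-only control.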

The subject of another data set is Vero cells. In words: Cytotoxicity on Vero cells. Format: cell-based. In a few lines:
(§3)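 Vero cells kept in RPMI 1640 with 10% FBS at 37 °C, 5% CO2, seeded 1.5 × 10^4/well and cultured 24 h. Treated 72 h at 100 to 3.7 μM, with or without 30 μM heme in medium. Resazurin (0.005%) added for 4 h at 37 °C, fluorescence read at 530/600 nm. CC50 fitted from dose-response versus untreated control. Triplicates.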

Data set [5] is described as follows: Cytotoxicity on Vero cells. Particulars: African green monkey. Format: cell-based. In a few lines: as §3

Broadly, the inhibition of growth is the percentage by which the read-out fell short of the control.

For `O=C(Cn1ccnc1[N+](=O)[O-])NCc1ccccc1` [Bz, benznidazole, reference compound], the CC50 with Cardiomyocytes (medium without heme) was > 100 µM; in the data set on Cardiomyocytes (with 30 μM of heme), > 100 µM; in the data set with Vero cells (read-out: CC50 Vero/CM, medium without heme, 72 h, resazurin), > 100 µM; in the data set on Vero cells (read-out: CC50 Vero/CM, with 30 μM of heme, 72 h, resazurin) it was > 100 µM. Moreover, the CC50 at 72 h in data set [1] and in data set [5] was > 100 µM each time. For the same molecule, in data set [2], the IC50 was determined as 5.6 ± 0.05 µM. For the same molecule, the selectivity ratio at 72 h in data set [3] was > 17.9. The inhibition of growth at 10 µM in the data set with T. cruzi Y amastigotes is 99.8 ± 0.4%. Moreover, the “increase in activity (death of trypomastigote forms) by combination with hemin” value in data set [4] is listed as “about 1.3 fold”.
`N#Cc1cnc2ccc(Cl)cc2c1Nc1ccccc1` [Compound 1a, 6-chloro-4-(phenylamino)quinoline-3-carbonitrile]: the CC50 at 72 h in data set [1] and in data set [5] was > 100 µM in each case. Moreover, in data set [2], the IC50 came to 17.6 ± 6.1 µM. The selectivity ratio at 72 h in data set [3] was > 5.68. Also, the inhibition of growth at 10 µM in the data set with T. cruzi Y amastigotes was found to be 45.5 ± 9%. The “increase in activity (death of trypomastigote forms) by combination with hemin” value in data set [4] is given as ~1.6 fold.
For the molecule `N#Cc1cnc2ccc(Cl)cc2c1Nc1cccc(F)c1` [Compound 1b, 6-chloro-4-(3’-fluorophenylamino)quinoline-3-carbonitrile], the values for the CC50 at 72 h in data set [1] and in data set [5] were 67 ± 11.6 µM and 69 ± 22 µM, respectively. Also, the IC50 in data set [2] stood at 16.6 ± 0.2 µM. In data set [3], the selectivity ratio at 72 h was 4. In addition, the inhibition of growth at 10 µM in the data set on T. cruzi Y amastigotes was found to be 53.2 ± 10%.
In the same order, the values of `N#Cc1cnc2ccc(Cl)cc2c1Nc1ccc(F)cc1` [Compound 1c, 6-chloro-4-(4’-fluorophenylamino)quinoline-3-carbonitrile] are > 100 µM, > 100 µM, 8.8 ± 1.3 µM, > 11.4 and 52.5 ± 6%.
As for `N#Cc1cnc2ccc(Cl)cc2c1Nc1ccccc1Cl` [Compound 1d, 6-chloro-4-(2’-chlorophenylamino)quinoline-3-carbonitrile], the CC50 at 72 h in data set [1] worked out at 47.7 ± 13 µM; in data set [5] it was 64 ± 12.5 µM. Further, the IC50 in data set [2] is 40 ± 13.7 µM. Also, the selectivity ratio at 72 h in data set [3] was determined as 1.19. The inhibition of growth at 10 µM in the data set on T. cruzi Y amastigotes came to 57.6 ± 8%.
Take `N#Cc1cnc2ccc(Cl)cc2c1Nc1cccc(Cl)c1` [Compound 1e, 6-chloro-4-(3’-chlorophenylamino)quinoline-3-carbonitrile]: the values for the CC50 at 72 h in data set [1] and in data set [5] were 65.2 ± 18.5 µM and 89 ± 18 µM, respectively. In addition, in data set [2], the IC50 amounted to 15.4 ± 0.7 µM. Moreover, the selectivity ratio at 72 h in data set [3] is 4.2. In the data set on T. cruzi Y amastigotes, the inhibition of growth at 10 µM amounted to 55.4 ± 7%.
On to `N#Cc1cnc2ccc(Cl)cc2c1Nc1cccc(Br)c1` [Compound 1f, 4-(3’-bromophenylamino)-6-chloroquinoline-3-carbonitrile], for which the CC50 at 72 h in data set [1] was > 100 µM; in data set [5], 71 ± 26 µM. The IC50 in data set [2] came out at 21.2 ± 14.2 µM. Moreover, in data set [3], the selectivity ratio at 72 h was > 4.7. Also, the inhibition of growth at 10 µM with T. cruzi Y amastigotes is 60.4 ± 9%.
